{"source": "ChEMBL document CHEMBL3045478", "about": "“Insect antifeedant flavonoids from Gnaphalium affine D. Don” (2000)", "note": "Calls of active or inactive are those of the source. The calls are words filed in the database; no cut-off is given here.", "data": [{"system": "Spodoptera litura", "test": "Antifeedant activity against Spodoptera litura in compound treated cork borer from fresh sweet potato leaves by Choice Leaf-Disk Bioassay", "assay_type": "functional", "outline": "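Partly eaten disks were photocopied and scanned to digital files, and each treated disk was measured against an intact disk. Antifeedant index (AFI) = % treated consumed/(% treated + % control consumed) × 100. The effective dose was taken as the midpoint between complete inhibition and no effect.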", "values": [{"compound": "COc1cc2oc(-c3ccccc3)c(OC)c(=O)c2c(O)c1O", "ED50": "0.25 ×10⁻⁷ mol/cm2", "pED50": 7.6}, {"compound": "COc1c(OC)c(O)c2c(=O)c(OC)c(-c3ccccc3)oc2c1OC", "ED50": "0.2 ×10⁻⁷ mol/cm2", "pED50": 7.7}, {"compound": "COc1cc(O)c2c(=O)c(OC)c(-c3ccc(OC)c(OC)c3)oc2c1", "ED50": "inactive"}, {"compound": "O=c1c(O)c(-c2ccc(O)c(O)c2)oc2cc(O)cc(O)c12", "ED50": "inactive"}, {"compound": "COc1ccc(-c2oc3c(OC)c(OC)c(OC)c(O)c3c(=O)c2OC)cc1", "note": "[5-HYDROXYAURANETIN]", "ED50": "1.1 ×10⁻⁷ mol/cm2", "pED50": 6.96}, {"compound": "COc1ccc(/C=C/C(=O)c2c(O)cc(OC)cc2OC)cc1", "note": "[FLAVOKAWAIN A]", "ED50": "90 ×10⁻⁷ mol/cm2", "pED50": 5.05}, {"compound": "COc1ccc(-c2cc(=O)c3c(O)c(OC)c(OC)c(OC)c3o2)cc1", "note": "[GARDENIN B]", "ED50": "1.8 ×10⁻⁷ mol/cm2", "pED50": 6.74}, {"compound": "COc1cc(O)cc(O)c1C(=O)/C=C/c1ccc(O)cc1", "note": "[HELICHRYSETIN]", "ED50": "3.8 ×10⁻⁷ mol/cm2", "pED50": 6.42}, {"compound": "C=C(C)[C@H]1Cc2c(ccc3c2O[C@@H]2COc4cc(OC)c(OC)cc4[C@@H]2C3=O)O1", "note": "[ROTENONE]", "ED50": "1.5 ×10⁻⁷ mol/cm2", "pED50": 6.82}, {"compound": "COc1ccc(-c2cc(=O)c3c(OC)c(OC)c(OC)c(OC)c3o2)cc1", "note": "[TANGERETIN]", "ED50": "2.8 ×10⁻⁷ mol/cm2", "pED50": 6.55}]}]}
